Substitutions are numbered along the chain they refer to.
Tests used:
Format in all cases: biochemical
R47E PTP1B = molecular target: T1, R47E PTP1B (Homo sapiens, UniProt P18031, R47E); experiment: PTP assay, R47E PTP1B
T1 sequence (P18031 1-321 R47E): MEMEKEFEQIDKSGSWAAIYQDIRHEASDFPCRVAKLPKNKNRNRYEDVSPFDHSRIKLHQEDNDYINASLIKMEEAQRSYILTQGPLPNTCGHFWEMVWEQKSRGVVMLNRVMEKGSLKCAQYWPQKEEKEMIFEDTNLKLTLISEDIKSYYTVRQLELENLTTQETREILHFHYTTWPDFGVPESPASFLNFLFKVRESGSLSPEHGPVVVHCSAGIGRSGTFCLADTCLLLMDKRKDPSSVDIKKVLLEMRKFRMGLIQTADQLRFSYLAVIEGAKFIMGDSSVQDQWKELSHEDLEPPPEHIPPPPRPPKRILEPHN
Summary of the method: (§1)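 E. coli-expressed catalytic domains were used: wild-type, R24M or R47E PTP1B (aa 1–321), and SHP-1 (aa 205–595). Reactions started with PTP (0.5–20000 nM final) and dephosphorylation was monitored continuously at 282 nm. kcat, KM and kcat/KM came from initial-rate fits (Michaelis–Menten, or V = kcat[E][S]/KM when KM >> [S]) or from fits of progress curves.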

R24M PTP1B = molecular target: T2, R24M PTP1B (Homo sapiens, UniProt P18031, R24M); experiment: PTP assay, R24M PTP1B
T2 sequence (P18031 1-321 R24M): T1 sequence (P18031 1-321 R47E) with R24M, E47R
Summary of the method: as §1

PTPD1 = molecular target: T3, PTPD1 (Homo sapiens, UniProt Q16825); experiment: Pre-steady-state; details: 25 °C; initial phase not resolved, too fast for the instrument
T3 sequence (Q16825 875-1174): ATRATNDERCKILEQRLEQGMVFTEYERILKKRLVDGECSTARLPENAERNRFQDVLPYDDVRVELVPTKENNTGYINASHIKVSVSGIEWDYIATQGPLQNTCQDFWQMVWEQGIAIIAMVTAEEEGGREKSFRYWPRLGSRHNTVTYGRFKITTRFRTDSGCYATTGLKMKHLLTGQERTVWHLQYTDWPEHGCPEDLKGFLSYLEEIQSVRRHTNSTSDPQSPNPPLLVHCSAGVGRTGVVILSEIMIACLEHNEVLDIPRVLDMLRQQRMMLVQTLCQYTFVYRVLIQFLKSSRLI

PTP1B = molecular target: T4, PTP1B (Homo sapiens, UniProt P18031); experiment: PTP assay, wild-type PTP1B; details: WT PTP1B aa 1–321; pH 7.4
T4 sequence (P18031 1-321): T1 sequence (P18031 1-321 R47E) with E47R
Summary of the method: as §1

Km (R47E PTP1B; R47E PTP1B aa 1–321, pH 7.4): 2800 ± 300 µM
kcat (R47E PTP1B; R47E PTP1B aa 1–321, pH 7.4): 16 ± 1 s⁻¹
kcat/KM x 10^7 (R47E PTP1B; R47E PTP1B aa 1–321, pH 7.4): 0.00057 x 10^7 M^−1 s^−1
WT/R47E (R47E PTP1B; ratio of kcat/KM, WT over R47E PTP1B (fold decrease by the mutation)): 1.2
Km (R24M PTP1B; R24M PTP1B aa 1–321, pH 7.4): 3 ± 0.1 µM
kcat (R24M PTP1B; R24M PTP1B aa 1–321, pH 7.4): 17 ± 1 s⁻¹
kcat/KM x 10^7 (R24M PTP1B; R24M PTP1B aa 1–321, pH 7.4): 0.00057 x 10^7 M^−1 s^−1
WT/R24M (R24M PTP1B; ratio of kcat/KM, WT over R24M PTP1B (fold reduction by the mutation)): 1.2
k of initial phase (PTPD1): > 100 s⁻¹
kcat/KM x 10^7 (PTP1B): 0.00069 x 10^7 M^−1 s^−1
Structure (SMILES): O=[N+]([O-])c1ccc(OP(=O)(O)O)cc1 [pNPP, p-nitrophenyl phosphate, reference compound]

Reference: publication PMC3954597 (Biochemistry, 2014)
